Experimental data published in the array DNA melting data of Ke et al. (doi:10.1101/2024.01.08.574731).

How the values were obtained:
[1] = melting temperature; fluorescence melt of hairpins on a sequencing array, two-state fit, raised by 9.35 °C to match UV melts; settings: sodium 0.088 M
Procedure, shortened: (§1)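 Cy3 fluorescence of library hairpins on a sequenced MiSeq flow cell, with annealed Cy3 and quencher oligos, was imaged in 50 mM Na-HEPES pH 8.0, 25 mM NaCl in 2.5 °C steps up to 60 °C. Signals were normalised to pre-quench Cy3 and to control variants. Melting temperature and folding enthalpy came from bootstrapped two-state fits, inverse-variance combined over four replicates. Fitted temperatures were raised by 9.35 °C to match UV melts.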

[2] = folding enthalpy; higher = less favourable; fluorescence melt of hairpins on a sequencing array, two-state fit; settings: sodium 0.088 M
Procedure, shortened: as §1

Sequence | Tm [1] [°C] | folding enthalpy [2] [kcal/mol]
GACAACGAAAGTTAAGTC ((((((....)))..))) | 33.2 | -14.7
GACAACGAAAGTTGAGTC ((((((....)))..))) | 34.8 | -11.2
GACAACGAAAGTTGGGTC ((((((....)))..))) | 49.8 | -15.7
GACAAGACGAAAGTCGTC (((..(((....)))))) | 40.8 | -13.1
GACAAGCGAAAGCTAGTC (((.(((....))).))) | 52 | -23
GACAAGGCGAAAGCCGTC (((..(((....)))))) | 40.9 | -8.66
GACAAGGGAAACCTTGCC (.(((((....))))).) | 42 | -14.8
GACAATGAAAATTGTC ((((((....)))))) | 51.6 | -31.3
GACACAACGAAAGTTGTC (((..(((....)))))) | 38.7 | -9.73
GACACACCGAAAGGTGTC (((..(((....)))))) | 37.3 | -8
GACACAGCGAAAGCTGTC (((..(((....)))))) | 32.3 | -8.05
GACACAGGAAACTGTACC (..((((....))))..) | 25.1 | -11.1
GACACAGGAAACTGTGTC (((((((....))))))) | 62.5 | -47.9
GACACCGAAAGGTAAGTC ((((((....)))..))) | 38.5 | -20.2
GACACCGAAAGGTGCGTC ((((((....)))..))) | 45.7 | -10.2
GACACGGGAAACCATGTC ((((.((....)).)))) | 39.9 | -32.9
GACACGGGAAACCGTGCC (.(((((....))))).) | 48.4 | -13.8
GACACTGGAAACAGTACC (..((((....))))..) | 24.2 | -13
GACACTGGAAACAGTATC ((.((((....)))).)) | 30.4 | -17.6
GACAGAACGAAAGTTGTC (((..(((....)))))) | 36.8 | -28.2
GACAGACGAAAGTCAGTC (((.(((....))).))) | 51.7 | -28.2
GACAGAGGAAACCCTGTC (((((.(....).))))) | 42.5 | -32.9
GACAGCGAAAGCTACGTC ((((((....)))..))) | 39.8 | -13.8
